The full list was thinned out, with hits kept by preference.
HCT116 bCat-KO = primary screen for growth suppressors in beta-catenin knockout HCT116 cells (colon tumor, human); HCT116 beta-catenin knockout viability, CellTiter-Glo, 60 h; hits give low values; actives 1.5% (n = 140,000); viability, % at 10 µM; AID 818, 2007;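 active = viability at or under a set limit, the compound median less 4 SD, cut at about 6% in these data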;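 note: 0% = Hyamine 1622 control at 20 µM and 100% = untreated cell control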
HCT116 PTEN-null = growth suppression of PTEN-null HCT116, primary screen, cell-based, CellTiter-Glo | HCT116 PTEN-null viability, 60 h; hits give low values | viability, % at 10 µM | actives 1.2% (n = 140,000) | AID 827, 2007;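 active = viability at or below a set limit, 4 SD under the median of all tested compounds, cut at about 3.7% in these data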;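 note: PTEN knockout HCT116 line with beta catenin targeted HCT116 as companion control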
Lung fibro prol = antiproliferative effect on LL 47 fibroblasts – human, LL 47 cells, CellTiter-Glo luminescence, primary screen | actives 1.1% (n = 85,000) | viability, % at 10 µM | LL 47 human lung fibroblast viability, ATP luminescence; hits give low values | AID 719, 2007;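 active = viability at or below 50% in the single dose screen; inactive = viability above 50%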;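 note: compound exposure lasted 72 h before the ATP readout; 100% = median luminescence of untreated cell-only wells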
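Times – overnight cell rest, 72 h compound treatment at 37 °C · Test system – human lung fibroblast line LL 47, low passage · Amount – 1,150 cells in each well · Controls – cell-only wells, no compound · Doses – 0.1% DMSO in all compound wells · Measured by – CellTiter-Glo luminescence · Buffer or medium – IMEM plus 15% FBS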
H69AR inhibit = proliferation blockers of H69AR lung cancer cells, primary screen, cell-based, human, 86K library | actives 6% (n = 85,000) | H69AR lung tumor viability, ATP luminescence, 72 h; hits give low values | viability, % at 10 µM;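 active = viability at or below 40%; inactive = viability above 40%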;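 note: multidrug resistant small cell line overexpressing MRP-1 efflux transporter; 100% = mean luminescence of untreated control wells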
HUVEC inhibit = inhibitors of HUVEC proliferation, primary screen, cell-based, 384-well; CellTiter-Glo luminescence, 72 h; hits give low values; actives 1.1% (n = 86,000); viability, % at 10 µM (by protocol); AID 648, 2007;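 active = viability at or below 30%; inactive = viability above 30%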;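 note: 100% = median luminescence of DMSO-only cell control wells on each plate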
* = called active by the depositor; . = no result given.

SMILES	HCT116 bCat-KO	HCT116 PTEN-null	Lung fibro prol	H69AR inhibit	HUVEC inhibit
Oc1nc(Nc2cccc(Cl)c2)sc1/C=C1\C=Nc2ccccc21	70	68	.	.	.
Cn1c(=O)[nH]c(=O)c2c1nc(Br)n2CCCSc1nc2ccccc2o1	20	17	60	16*	57
FC(F)(F)c1nc2ccccc2n2c(-c3ccc(Cl)cc3)nnc12	4.8*	10	.	.	.
Cc1cccc(NC(=O)CSc2nc3ccc(NC(=O)CSc4nnnn4-c4ccccc4)cc3s2)c1C	2.3*	4	.	.	.
COc1ccc(Cl)cc1C(=O)NC(=S)Nc1cc(-c2nc3ccccc3[nH]2)ccc1C	66	26	.	.	.
CC(=O)Nc1ccc(-c2nnc(SCC(=O)n3c4c(c5ccccc53)CCCC4)n2C)cc1	106	112	100	35*	93
Cn1c(=O)c2c(nc(NCc3ccc4c(c3)OCO4)n2Cc2ccc(F)cc2)n(C)c1=O	35	32	84	23*	57
CCOC(=O)C1=C(C)NC(=S)NC1/C=C/c1ccccc1 (stereo not drawn)	46	57	.	.	.
COc1ccccc1OCC(=O)NCCSCc1cccc(Cl)c1	95	88	.	.	.
Cc1ccc(OCCOc2ccc(Br)cc2)c([N+](=O)[O-])n1	93	83	.	.	.
COc1cc2nc(NCCN3CCOCC3)n3nc(-c4ccccc4)nc3c2cc1OC	.	.	106	66	83
COc1cccc(-c2ccc(C#N)c(OC(=O)c3c(Cl)cccc3Cl)n2)c1	32	24	85	44	61
CCOC(=O)CS(=O)(=O)c1ccccc1	106	114	94	103	101
O=C(c1cccs1)n1nc(-c2ccc(Cl)cc2)nc1NCc1ccco1	44	56	98	77	95
COc1cc(Cl)nn(-c2ccccc2)c1=O	92	94	.	.	.
CC(C)C1C(C#N)=C(N)Oc2n[nH]c(-c3ccc4ccccc4c3)c21 (stereo not drawn)	25	25	62	16*	40
O=C(Nc1ncc(S(=O)(=O)c2ccc([N+](=O)[O-])cc2)s1)c1cccc2ccccc12	43	40	.	.	.
Cc1ccc(S(=O)(=O)CCc2nc3ccccc3n2CCC#N)cc1	19	16	113	14*	100
O=C(NC1CCCCC1)C12CC3CC(CC(Cl)(C3)C1)C2	88	90	.	.	.
N#Cc1ccc2ccn(CC(=O)NC3CCCCC3)c2c1	82	90	100	101	102
CC(C)Oc1cc(O)c2c(=O)c(-c3ccc(O)cc3)coc2c1	76	74	102	11*	94
CCCCNS(=O)(=O)c1ccc(NC(=O)c2c(-c3ccccc3Cl)noc2C)cc1	14	15	71	33*	69
O=C(CCS(=O)(=O)c1ccccc1)Nc1nc2c(s1)COc1ccccc1-2	3.1*	1.8*	50*	2.0*	58
Cn1c(-c2ccc(F)cc2)cnc1NCc1cccc(F)c1	80	80	75	36*	80
COc1ccc(C(=O)Nc2nc3c(s2)Cc2cc(OC)ccc2-3)cc1	95	78	97	85	91
SMILES	HCT116 bCat-KO	HCT116 PTEN-null	Lung fibro prol	H69AR inhibit	HUVEC inhibit
N#CC1=C(N)Oc2c(ccc3ccccc23)C1c1cccs1 (stereo not drawn)	11	12	53	17*	22*
Cc1ccc(C2CC(C(F)F)n3ncc(C(=O)Nc4cnn(Cc5ccccc5C)c4)c3N2)cc1 (stereo not drawn)	1.8*	2.1*	63	14*	16*
Cc1cc(C)c(C(=O)C2OC(=O)C(C)(C)C(=O)C2(C)C)c(C)c1 (stereo not drawn)	86	88	103	102	114
CCS(=O)(=O)N1CCN(c2ccccn2)CC1	104	92	96	96	89
Cc1ccc(N2C(=O)C(NC(=O)c3ccccc3)(C(F)(F)F)C3=C2CC(C)(C)CC3=O)cc1 (stereo not drawn)	93	102	.	.	.
COC(=O)c1c(C)n(-c2ccc(C)cc2)c2ccc(O)cc12	41	31	88	23*	27*
O=C(/C=C\c1ccccc1OC(=O)c1ccccc1F)c1cc2ccccc2o1	3.3*	2.0*	.	.	.
COc1cccc(N2CC(C(=O)Nc3nnc(SCc4cccnc4)s3)CC2=O)c1 (stereo not drawn)	90	92	.	.	.
CN(C)c1ccc(NC(=O)CSc2nc(N)c(C(=O)Nc3ccc(N(C)C)cc3)s2)cc1	42	47	88	83	94
C/C(CCc1ccccc1)=N\NC(=O)CC(=O)NCCc1ccccc1	91	98	.	.	.
Cc1nn(Cc2c(Cl)cccc2Cl)c(Cl)c1/C=C/C(=O)OCC(=O)NCC(F)(F)F	4.2*	4	.	.	.
Cc1ccc(-c2nc3ccccc3s2)cc1S(=O)(=O)N1CCCC1	67	64	97	32*	108
COc1ccc(/C=N/NC(=O)C(O)(c2ccccc2)c2ccccc2)cc1OC	83	98	.	.	.
NNc1nc2c(F)cc(F)cc2s1	88	87	.	.	.
Cc1cc(C)c(O)c(-c2cc(C(=O)Nc3ccc(S(=O)(=O)N4CCOCC4)cc3)[nH]n2)c1	2.3*	1.2*	41*	9.2*	36
COc1ccc(N(C(=O)C(C)C)S(=O)(=O)c2cccs2)cc1	83	83	81	17*	65
CN1CCN(c2ccc(S(=O)(=O)N3CCCCC3)cc2NC(=O)c2ccc3ccccc3c2)CC1	2.3*	1.4*	.	.	.
Cc1ccc(N(C(=O)Cn2nnc(-c3ccccc3)n2)C(C(=O)NC2CCCCC2)c2ccccn2)cc1C (stereo not drawn)	92	81	.	.	.
CCOc1ccc(/C(O)=C/C(=O)C(=O)Nc2ccc(S(=O)(=O)NC(C)=O)cc2)cc1	95	97	.	.	.
CCOc1ccc(-c2[nH]ncc2Oc2ccccc2OCC)c(O)c1	65	61	71	12*	76
O=[N+]([O-])c1ccc(O)c(/C=N/Nc2ccccn2)c1	12	13	.	.	.
COc1ccc(OC)c(N=c2oc3c(OC)cccc3cc2C(=O)NCc2ccco2)c1	.	.	92	88	94
COc1nnc(-c2ccc(N3CCOCC3)c(NC(=O)C3CCCCC3)c2)c2ccccc12	88	91	.	.	.
CC(=O)N1CCC(N(CCN2CCOCC2)C(=S)Nc2ccccc2C)CC1	96	91	.	.	.
Cc1cc2nc(C)n(CCCNC(=O)Nc3ccc(C#N)cc3)c2cc1C	86	83	101	87	90
CCOC(=O)c1ccc(NC(=O)c2cn(CCC#N)nc2-c2ccc3c(c2)OCCO3)cc1	96	84	.	.	.
O=C(Nc1ccc(Cl)cc1)c1cnc(-c2ccccc2)nc1-c1ccccc1	0.9*	2.7*	.	.	.
COc1ccc(CCC(=O)Nc2nc3ccccc3[nH]2)cc1	90	102	.	.	.
